Blank lines part the entries; values can stand above or below the molecule they belong to.
Assays:
[1] = Inhibition of growth of H35FF cells; format: functional, cell-based
Summary of the method: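 The H35FF line was derived from H35 cells by growth in 25 μM (6RS)-5-formyltetrahydrofolate, held constant, with FdUR raised from 0.3 nM in 3-fold steps to 100 nM. This selection amplifies thymidylate synthase to about 70 times the H35N level.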

[2] = system: H35R0.3; assay: Inhibition of growth of H35R cells; format: functional, cell-based, Homo sapiens; conditions: Rattus norvegicus
[3] = Inhibition of growth of H35N cells; format: functional, cell-based
[4] = Inhibition of growth of colon adenocarcinoma SW 480 cells; format: functional, cell-based; conditions: Homo sapiens, SW480
[5] = molecular target: T1, Thymidylate synthase (Homo sapiens, UniProt P04818); assay: Inhibition of purified human thymidylate synthase from a SV40-transformed human fibroblast cell line cloned in Escherichia coli
T1 sequence (P04818 whole entry): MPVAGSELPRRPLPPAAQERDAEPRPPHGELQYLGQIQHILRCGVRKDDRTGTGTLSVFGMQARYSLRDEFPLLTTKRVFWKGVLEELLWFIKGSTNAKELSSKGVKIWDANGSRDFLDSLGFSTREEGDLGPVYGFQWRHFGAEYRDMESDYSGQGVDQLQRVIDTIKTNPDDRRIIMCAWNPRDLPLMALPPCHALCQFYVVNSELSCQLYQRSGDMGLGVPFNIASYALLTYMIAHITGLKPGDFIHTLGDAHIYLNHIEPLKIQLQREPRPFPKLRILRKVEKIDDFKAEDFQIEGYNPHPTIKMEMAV

[6] = molecular target: Bifunctional purine biosynthesis protein ATIC (Homo sapiens, UniProt P31939); assay: Inhibition of AICAR formyltransferase from extract of Manca human lymphoma cells; format: cell-based
Sequence of Bifunctional purine biosynthesis protein ATIC (P31939 whole entry): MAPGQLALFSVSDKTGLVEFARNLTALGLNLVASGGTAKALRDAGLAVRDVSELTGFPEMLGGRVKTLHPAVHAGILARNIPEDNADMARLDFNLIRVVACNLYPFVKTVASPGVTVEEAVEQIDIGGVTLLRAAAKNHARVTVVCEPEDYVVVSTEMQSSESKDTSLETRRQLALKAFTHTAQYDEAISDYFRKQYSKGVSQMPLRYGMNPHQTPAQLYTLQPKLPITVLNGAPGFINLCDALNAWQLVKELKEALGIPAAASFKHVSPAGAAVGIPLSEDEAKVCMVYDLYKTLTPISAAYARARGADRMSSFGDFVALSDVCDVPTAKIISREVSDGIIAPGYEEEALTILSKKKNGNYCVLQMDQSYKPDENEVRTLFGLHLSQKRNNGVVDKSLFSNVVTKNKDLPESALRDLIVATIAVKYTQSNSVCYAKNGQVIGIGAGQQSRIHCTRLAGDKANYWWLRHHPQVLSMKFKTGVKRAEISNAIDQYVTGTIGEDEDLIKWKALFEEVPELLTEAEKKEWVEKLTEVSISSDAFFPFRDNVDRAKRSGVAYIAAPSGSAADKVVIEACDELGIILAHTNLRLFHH

[7] = molecular target: Dihydrofolate reductase (Lactobacillus casei, UniProt P00381); assay: Inhibition of dihydrofolate reductase in Lactobacillus casei; design: species or system Lacticaseibacillus casei
Sequence of Dihydrofolate reductase (Lactobacillus casei, UniProt P00381) (P00381 whole entry): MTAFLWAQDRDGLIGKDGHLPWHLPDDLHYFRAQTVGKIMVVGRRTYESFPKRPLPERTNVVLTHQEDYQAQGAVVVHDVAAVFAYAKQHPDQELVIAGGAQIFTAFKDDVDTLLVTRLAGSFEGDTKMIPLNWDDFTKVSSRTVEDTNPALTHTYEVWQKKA

[8] = molecular target: T2, Dihydrofolate reductase (Homo sapiens, UniProt P00374); assay: Inhibition of pure human dihydrofolate reductase (DHFR) from lymphoblastoid cells
T2 sequence (P00374 whole entry): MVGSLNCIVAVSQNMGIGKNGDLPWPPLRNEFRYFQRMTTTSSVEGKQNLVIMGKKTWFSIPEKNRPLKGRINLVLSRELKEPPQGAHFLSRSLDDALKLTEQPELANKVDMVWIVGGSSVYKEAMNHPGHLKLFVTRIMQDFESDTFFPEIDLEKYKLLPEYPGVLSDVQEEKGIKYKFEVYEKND

[9] = molecular target: T3, Trifunctional purine biosynthetic protein adenosine-3 (Homo sapiens, UniProt P22102); assay: Inhibition of GAR formyltransferase from extract of Manca human lymphoma cells; format: cell-based
T3 sequence (P22102 whole entry): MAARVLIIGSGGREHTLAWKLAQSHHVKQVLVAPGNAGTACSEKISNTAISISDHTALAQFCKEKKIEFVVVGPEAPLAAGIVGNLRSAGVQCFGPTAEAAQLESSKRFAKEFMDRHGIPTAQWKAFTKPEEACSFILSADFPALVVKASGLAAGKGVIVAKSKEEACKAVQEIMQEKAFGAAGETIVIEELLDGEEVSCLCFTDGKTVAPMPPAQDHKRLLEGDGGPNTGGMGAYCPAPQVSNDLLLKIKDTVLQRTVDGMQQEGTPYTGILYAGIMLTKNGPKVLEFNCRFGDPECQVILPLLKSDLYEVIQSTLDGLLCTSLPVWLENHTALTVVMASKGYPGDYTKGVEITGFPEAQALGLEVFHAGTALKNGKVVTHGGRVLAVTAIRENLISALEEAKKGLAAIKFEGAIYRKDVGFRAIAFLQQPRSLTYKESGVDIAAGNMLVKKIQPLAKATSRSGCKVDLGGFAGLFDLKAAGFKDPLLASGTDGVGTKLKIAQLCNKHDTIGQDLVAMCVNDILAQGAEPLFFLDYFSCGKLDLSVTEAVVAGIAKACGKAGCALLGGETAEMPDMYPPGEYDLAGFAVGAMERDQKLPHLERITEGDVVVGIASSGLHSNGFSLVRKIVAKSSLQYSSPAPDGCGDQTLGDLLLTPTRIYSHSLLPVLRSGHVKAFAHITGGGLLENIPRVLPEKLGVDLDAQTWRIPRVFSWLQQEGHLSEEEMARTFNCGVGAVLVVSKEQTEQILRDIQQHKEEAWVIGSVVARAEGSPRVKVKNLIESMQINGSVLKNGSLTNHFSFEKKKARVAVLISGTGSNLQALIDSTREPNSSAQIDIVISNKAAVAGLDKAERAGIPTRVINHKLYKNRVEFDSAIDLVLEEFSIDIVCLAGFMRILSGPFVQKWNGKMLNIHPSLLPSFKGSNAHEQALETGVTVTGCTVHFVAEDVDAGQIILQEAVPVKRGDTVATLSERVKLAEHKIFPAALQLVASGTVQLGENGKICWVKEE

[10] = system: H35R0.3; assay: Inhibition of methotrexate (5 uM) transport in H35 hepatoma cell culture and % uptake was reported in presence of inhibitor PDDF (50 uM); format: functional, cell-based
Summary of the method: (§1)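 Confluent H35 hepatoma monolayers were washed twice with Hanks BSS and held at 37 °C. [3H]methotrexate (5 μM, 5.5×10^5 dpm/nmol) was added with or without inhibitor, and uptake was taken at 4 min, within its linear range. Results are percent of the uninhibited control uptake, averaged from duplicate samples.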

[11] = system: H35R0.3; assay: Inhibition of methotrexate (5 uM) transport in H35 hepatoma cell culture and % uptake was reported in presence of inhibitor aminopterin (50 uM); format: functional, cell-based; summary of the method: as §1
[12] = system: H35R0.3; assay: Inhibition of methotrexate (5 uM) transport in H35 hepatoma cell culture and % uptake was reported in presence of inhibitor folic acid (50 uM); format: functional, cell-based; summary of the method: as §1
[13] = system: H35R0.3; assay: Inhibition of methotrexate (5 uM) transport in H35 hepatoma cell culture and % uptake was reported in presence of inhibitor methotrexate (50 uM); format: functional, cell-based; summary of the method: as §1
[14] = system: H35R0.3; assay: Inhibition of (6RS)-5-formyltetrahydrofolate (2 uM) transport in H35 hepatoma cell culture and % uptake was determined in presence of inhibitor PDDF (50 uM); format: functional, cell-based
Summary of the method: (§2)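 H35 hepatoma cells were grown to confluence, washed twice with Hanks BSS and incubated at 37 °C. [3H]-(6RS)-5-formyltetrahydrofolate (2 μM, 3.8×10^5 dpm/nmol) was added with or without inhibitor, and uptake was sampled at 10 min, within its linear range. Uptake is expressed as percent of the no-inhibitor control, as the mean of duplicate samples.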

[15] = system: H35R0.3; assay: Inhibition of (6RS)-5-formyltetrahydrofolate (2 uM) transport in H35 hepatoma cell culture and % uptake was determined in presence of inhibitor aminopterin (50 uM); format: functional, cell-based; summary of the method: as §2
[16] = system: H35R0.3; assay: Inhibition of (6RS)-5-formyltetrahydrofolate (2 uM) transport in H35 hepatoma cell culture and % uptake was determined in presence of inhibitor folic acid (50 uM); format: functional, cell-based; summary of the method: as §2
[17] = system: H35R0.3; assay: Inhibition of (6RS)-5-formyltetrahydrofolate (2 uM) transport in H35 hepatoma cell culture and % uptake was determined in presence of inhibitor methotrexate (50 uM); format: functional, cell-based; summary of the method: as §2
[18] = system: H35R0.3; assay: Inhibition of methotrexate (5 uM) transport in H35 hepatoma cell culture and % uptake was reported in presence of inhibitor (6RS)-5-formyltetrahydrofolate (50 uM); format: functional, cell-based; summary of the method: as §1
[19] = system: H35R0.3; assay: Inhibition of methotrexate (5 uM) transport in H35 hepatoma cell culture and % uptake was reported in presence of inhibitor DMPDDF (50 uM); format: functional, cell-based; summary of the method: as §1
[20] = system: H35R0.3; assay: Inhibition of methotrexate (5 uM) transport in H35 hepatoma cell culture; format: functional, cell-based; summary of the method: as §1
[21] = system: H35R0.3; assay: Inhibition of (6RS)-5-formyltetrahydrofolate (2 uM) transport in H35 hepatoma cell cultured and % uptake was determined in presence of inhibitor (6RS)-5-formyltetrahydrofolate (50 uM); format: functional, cell-based; summary of the method: as §2
[22] = system: H35R0.3; assay: Inhibition of (6RS)-5-formyltetrahydrofolate (2 uM) transport in H35 hepatoma cell culture and % uptake was determined in presence of inhibitor DMPDDF (50 uM); format: functional, cell-based; summary of the method: as §2
[23] = system: H35R0.3; assay: Inhibition of (6RS)-5-formyltetrahydrofolate (2 uM) transport in H35 hepatoma cell culture; format: functional, cell-based; summary of the method: as §2
[24] = system: Lymphoma cell line; assay: Inhibition of growth of tumor cells, manca human lymphoma cells; format: functional, cell-based
[25] = system: Lacticaseibacillus casei; assay: Inhibition of growth of Lactobacillus casei; format: functional, organism-based
[26] = molecular target: T1, Thymidylate synthase; assay: Inhibition of pure human thymidylate synthase from extract of Manca human lymphoma cells; format: cell-based
[27] = system: Enterococcus faecium; assay: Inhibition of growth of Staphylococcus faecium; format: functional, organism-based
[28] = molecular target: T4, Thymidylate synthase (Lactobacillus casei, UniProt P00469); assay: Inhibition of thymidylate synthase in Lactobacillus casei; design: species or system Lacticaseibacillus casei
T4 sequence (P00469 whole entry): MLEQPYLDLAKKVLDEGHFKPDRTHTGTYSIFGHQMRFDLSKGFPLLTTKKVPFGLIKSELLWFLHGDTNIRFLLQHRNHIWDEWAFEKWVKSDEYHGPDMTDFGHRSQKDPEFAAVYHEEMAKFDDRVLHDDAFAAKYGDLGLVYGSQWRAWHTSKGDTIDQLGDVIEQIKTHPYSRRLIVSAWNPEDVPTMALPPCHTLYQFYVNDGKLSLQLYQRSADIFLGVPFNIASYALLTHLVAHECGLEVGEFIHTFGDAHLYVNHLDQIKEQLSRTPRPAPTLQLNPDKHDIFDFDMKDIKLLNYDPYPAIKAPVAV

Structure (SMILES): CN(Cc1cnc2nc(N)nc(N)c2n1)c1ccc(C(=O)N[C@@H](CCC(=O)O)C(=O)O)cc1 [METHOTREXATE]
IC50 [1]: 10 nM
IC50 [2]: 906 nM
IC50 [3]: 10 nM

Structure (SMILES): C#CCN(Cc1ccc2nc(C(F)(F)F)nc(O)c2c1)c1ccc(C(=O)NC(CCC(=O)O)C(=O)O)cc1 (centres undefined)
IC50 [4]: > 100000 nM

Structure (SMILES): C#CCN(Cc1ccc2[nH]c(N)nc(=O)c2c1)c1ccc(C(=O)NC(CCC(=O)O)C(=O)O)cc1 (centres undefined)
IC50 [2]: 2000 nM
IC50 [24]: 560 nM
IC50 [25]: 0.4 nM
IC50 [27]: 0.13 nM
IC50 [3]: 3600 nM

Second part, led by results:

IC50 [5]: 11300 nM
Structure (SMILES): C#CCN(Cc1ccc2nc(C)n(C)c(=O)c2c1)c1ccc(C(=O)NC(CCC(=O)O)C(=O)O)cc1 (centres undefined)
IC50 [4]: > 100000 nM

IC50 [6]: > 60000 nM
IC50 [7]: 35000 nM
IC50 [8]: > 30000 nM
IC50 [9]: > 17000 nM
IC50 [24]: 13 nM
IC50 [26]: 60 nM
IC50 [28]: 100 nM
IC50 [5]: 9.8 nM
Structure (SMILES): C#CCN(Cc1ccc2nc(C)nc(O)c2c1)c1ccc(C(=O)NC(CCC(=O)O)C(=O)O)cc1 (centres undefined)
IC50 [4]: 50 nM
IC50 [1]: 7280 nM
IC50 [2]: 2240 nM
Uptake [10]: 100%
Uptake [11]: 25%
Uptake [12]: 85%
Uptake [13]: 25%
Uptake [14]: 90%
Uptake [15]: 11%
Uptake [16]: 83%
Uptake [17]: 22%
Uptake [18]: 25%
Uptake [19]: 25%
Uptake [20]: 100%
Uptake [21]: 22%
Uptake [22]: 8.5%
Uptake [23]: 100%
IC50 [25]: 22 nM
IC50 [27]: 6 nM
IC50 [3]: 55 nM
